2 compounds from ChEMBL document CHEMBL4304834, “3-Amino-chromanes and Tetrahydroquinolines as Selective 5-HT2B, 5-HT7, or σ1 Receptor Ligands” (ACS Med Chem Lett, 2019) can be followed below.

The nature of data set [1]: Selectivity index, ratio of Ki for rat brain PBR receptor to Ki for human recombinant sigma1 receptor. The essentials:
(§1)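 Both Ki values in each ratio come from NIMH Psychoactive Drug Screening Program radioligand binding. […] Other targets were given full binding curves, measured in triplicate, and Ki was taken from a sigmoidal curve fit. Some values were repeated in duplicate or triplicate independent experiments.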

The species entered for data set [2] is Homo sapiens. The data set is described as follows: Selectivity index, ratio of Ki for human recombinant NET receptor to Ki for human recombinant sigma1 receptor. The method, boiled down: as §1
Data set [3] is described as follows: Selectivity index, ratio of Ki for rat brain BZP receptor to Ki for human recombinant sigma1 receptor. The method, boiled down: as §1
The species named for data set [4] is Homo sapiens. The data set is described as follows: Selectivity index, ratio of Ki for human recombinant histamine H2 receptor to Ki for human recombinant sigma1 receptor. The method, boiled down: as §1
For data set [5], the species on record is Homo sapiens. The data set is described as follows: Selectivity index, ratio of Ki for human recombinant histamine H1 receptor to Ki for human recombinant sigma1 receptor. The essentials:
as §1

The subject of data set [6] is 661W. Nature of the data set: Cytoprotective activity in mouse 661W cells assessed as inhibition of t-BHP induced oxidative stress by measuring increase in cell viability at 30 uM after 24 hrs by MTT assay (Rvb < 50%). The format is functional. (In general: Tetrazolium assays rely on reduction of a dye to a coloured formazan, in cell work by metabolically active cells.)

The species named for data set [7] is Homo sapiens. Nature of the data set: Selectivity index, ratio of Ki for human recombinant MOR receptor to Ki for human recombinant sigma1 receptor. The essentials: as §1
Data set [8] is filed under the species Homo sapiens. The data set is described as follows: Selectivity index, ratio of Ki for human recombinant Muscarinic acetylcholine M1 receptor to Ki for human recombinant sigma1 receptor. The essentials:
as §1

The species named for data set [9] is Homo sapiens. The data set is described as follows: Selectivity index, ratio of Ki for human recombinant 5-HT1A to Ki for human recombinant sigma1 receptor.
Data set [10] relates to 661W. Nature of the data set: Cytoprotective activity in mouse 661W cells assessed as inhibition of t-BHP induced oxidative stress by measuring increase in cell viability after 24 hrs by MTT assay. In kind it is functional, cell-based.
The species entered for data set [11] is Homo sapiens. Nature of the data set: Selectivity index, ratio of Ki for human recombinant Muscarinic acetylcholine M5 receptor to Ki for human recombinant sigma1 receptor. The essentials: as §1
The species entered for data set [12] is Homo sapiens. Nature of the data set: Selectivity index, ratio of Ki for human recombinant KOR receptor to Ki for human recombinant sigma1 receptor. The method, boiled down: as §1
Data set [13] concerns 661W. The data set is described as follows: Cytoprotective activity in mouse 661W cells assessed as inhibition of t-BHP induced oxidative stress by measuring in cell viability at 30 uM in presence of 10 uM of […] preincubated for 30 mins followed by compound addition and measured after 24 hrs by MTT assay. In kind it is functional, cell-based. The method, boiled down: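 Same 661W oxidative-stress setup: 55 μM tBHP for 24 h with test agent at 30 μM, plus the σ1 antagonist BD1063 at 10 μM. Viability is read by MTT.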

The species entered for data set [14] is Homo sapiens. Nature of the data set: Selectivity index, ratio of Ki for human recombinant 5-HT1D receptor to Ki for human recombinant sigma1 receptor.
The species entered for data set [15] is Homo sapiens. The data set is described as follows: Selectivity index, ratio of Ki for human recombinant dopamine D5 receptor to Ki for human recombinant sigma1 receptor. The method, boiled down:
as §1

Data set [16] is filed under the species Homo sapiens. The data set is described as follows: Selectivity index, ratio of Ki for human recombinant Muscarinic acetylcholine M2 receptor to Ki for human recombinant sigma1 receptor. The essentials:
as §1

The nature of data set [17]: Selectivity index, ratio of Ki for rat brain GABAA receptor to Ki for human recombinant sigma1 receptor. The method, boiled down: as §1
The species named for data set [18] is Homo sapiens. The data set is described as follows: Selectivity index, ratio of Ki for human recombinant histamine H4 receptor to Ki for human recombinant sigma1 receptor. The method, boiled down:
as §1

Data set [19] is filed under the species Homo sapiens. The data set is described as follows: Selectivity index, ratio of Ki for human recombinant dopamine D1 receptor to Ki for human recombinant sigma1 receptor. The method, boiled down: as §1
The species entered for data set [20] is Homo sapiens. The data set is described as follows: Selectivity index, ratio of Ki for human recombinant Muscarinic acetylcholine M4 receptor to Ki for human recombinant sigma1 receptor. The method, boiled down: as §1
Data set [21] is filed under the species Homo sapiens. Nature of the data set: Selectivity index, ratio of Ki for human recombinant 5-HT3 receptor to Ki for human recombinant sigma1 receptor.
For data set [22], the species on record is Homo sapiens. Nature of the data set: Selectivity index, ratio of Ki for human recombinant adrenergic Alpha1D receptor to human recombinant sigma1 receptor. The method, boiled down:
as §1

For data set [23], the species on record is Homo sapiens. The data set is described as follows: Selectivity index, ratio of Ki for human recombinant adrenergic Alpha2C receptor to Ki for human recombinant sigma1 receptor. The essentials:
as §1

Data set [24] is filed under the species Homo sapiens. Nature of the data set: Selectivity index, ratio of Ki for human recombinant adrenergic Alpha1B receptor to Ki for human recombinant sigma1 receptor. The method, boiled down: as §1
For data set [25], the species on record is Homo sapiens. The data set is described as follows: Selectivity index, ratio of Ki for human recombinant dopamine D4 receptor to Ki for human recombinant sigma1 receptor. The method, boiled down: as §1
The species named for data set [26] is Homo sapiens. Nature of the data set: Selectivity index, ratio of Ki for human recombinant 5-HT1B receptor to Ki for human recombinant sigma1 receptor.
Data set [27] is filed under the species Homo sapiens. The data set is described as follows: Selectivity index, ratio of Ki for human recombinant 5-HT1E receptor to Ki for human recombinant sigma1 receptor.
The species named for data set [28] is Homo sapiens. Nature of the data set: Selectivity index, ratio of Ki for human recombinant sigma2 receptor to Ki for human recombinant sigma1 receptor. The essentials: as §1
For data set [29], the species on record is Homo sapiens. The data set is described as follows: Selectivity index, ratio of Ki for human recombinant adrenergic alpha1A receptor to Ki for human recombinant sigma1 receptor. The method, boiled down:
as §1

Data set [30] is filed under the species Homo sapiens. Nature of the data set: Selectivity index, ratio of Ki for human recombinant dopamine D2 receptor to Ki for human recombinant sigma1 receptor. The essentials:
as §1

Data set [31] relates to 661W. Nature of the data set: Cytotoxicity against mouse 661W cells at 200 uM after 24 hrs by MTT assay. In kind it is cell-based. The method, boiled down:
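661W cells treated 24 h with test agent at 10, 30, 100 and 200 μM. Viability is measured by MTT and compared with nontreated cells.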

The species entered for data set [32] is Homo sapiens. The data set is described as follows: Selectivity index, ratio of Ki for human recombinant dopamine D3 receptor to Ki for human recombinant sigma1 receptor. The essentials:
as §1

Data set [33] is filed under the species Homo sapiens. Nature of the data set: Selectivity index, ratio of Ki for human recombinant Muscarinic acetylcholine M3 receptor to Ki for human recombinant sigma1 receptor. The method, boiled down: as §1
The target in data set [34] is Sodium-dependent noradrenaline transporter (Homo sapiens, UniProt P23975). Nature of the data set: Displacement of [3H]-Nisoxetine from human recombinant NET receptor expressed in stable HEK cells at 10 uM after 90 mins by microbeta scintillation counting method relative to control. In kind it is cell-based. The essentials: (§2)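 Radioligand binding run by the NIMH Psychoactive Drug Screening Program. […] Otherwise Ki comes from sigmoidal curve fits of triplicate measurements in a single experiment, or is averaged over repeated experiments each run in triplicate.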
For orientation: Displacement assays read how much labelled ligand stays bound in the presence of the test substance.

The species entered for data set [35] is Homo sapiens. Nature of the data set: Selectivity index, ratio of Ki for human recombinant 5-HT2B receptor to Ki for human recombinant sigma1 receptor.
The species entered for data set [36] is Homo sapiens. The data set is described as follows: Selectivity index, ratio of Ki for human recombinant DAT receptor to Ki for human recombinant sigma1 receptor.
Data set [37] deals with 661W. The data set is described as follows: Cytoprotective activity in mouse 661W cells assessed as reduction in tBHP-induced ROS level at 10 to 30 uM after 2 hrs by […] fluorescent microscopic analysis. The format is functional, cell-based. The essentials:
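661W cells seeded on coverslips for 18 h, then exposed 2 h to 55 μM tBHP with or without test agent or (+)-pentazocine. ROS are detected with CellROX green dye by epifluorescence, with DAPI marking nuclei. Fluorescence intensity is quantified as mean ± SD from three independent experiments, each run in duplicate.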

Data set [38] has as its target Beta-2 adrenergic receptor (Homo sapiens, UniProt P07550). The data set is described as follows: Displacement of [3H]-CGP12177 from human recombinant adrenergic Beta2 receptor expressed in Flp-In HEK cells at 10 uM after 90 mins by microbeta scintillation counting method relative to control. The format is cell-based. The method, boiled down: as §2
Data set [39] has as its target 5-hydroxytryptamine receptor 5A (Homo sapiens, UniProt P47898). Nature of the data set: Displacement of [3H]-LSD from human recombinant 5-HT5A receptor expressed in Flp-In CHO cells at 10 uM after 90 mins by microbeta scintillation counting method relative to control. The format is cell-based. The method, boiled down:
as §2

The next data set is filed under the species Rattus norvegicus. The data set is described as follows: Displacement of [3H]-Flunitrazepam from BZP receptor in rat brain at 10 uM after 90 mins by microbeta scintillation counting method. In kind it is tissue-based. The method, boiled down: as §2

Molecules are shown by their SMILES. Active and inactive are the calls of the source. The rule behind the calls is not given here.

Sodium-dependent noradrenaline transporter, sequence (P23975 whole entry): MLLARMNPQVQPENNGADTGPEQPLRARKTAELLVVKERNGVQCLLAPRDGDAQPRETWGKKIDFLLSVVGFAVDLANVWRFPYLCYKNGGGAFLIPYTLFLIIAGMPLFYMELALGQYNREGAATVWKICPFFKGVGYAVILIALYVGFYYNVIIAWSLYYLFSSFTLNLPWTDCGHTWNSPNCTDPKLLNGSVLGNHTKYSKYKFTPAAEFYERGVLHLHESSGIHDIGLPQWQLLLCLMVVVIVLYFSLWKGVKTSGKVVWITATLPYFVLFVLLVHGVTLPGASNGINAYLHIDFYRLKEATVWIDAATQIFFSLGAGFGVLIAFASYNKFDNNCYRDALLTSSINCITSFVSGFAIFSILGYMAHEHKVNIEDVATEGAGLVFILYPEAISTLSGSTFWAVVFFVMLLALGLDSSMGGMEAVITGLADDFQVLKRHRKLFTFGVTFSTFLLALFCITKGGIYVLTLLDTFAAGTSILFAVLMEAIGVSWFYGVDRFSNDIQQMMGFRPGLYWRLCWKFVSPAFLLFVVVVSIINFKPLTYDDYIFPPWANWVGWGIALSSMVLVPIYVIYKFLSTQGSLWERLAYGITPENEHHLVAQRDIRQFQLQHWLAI
Beta-2 adrenergic receptor, sequence (P07550 whole entry, looked up): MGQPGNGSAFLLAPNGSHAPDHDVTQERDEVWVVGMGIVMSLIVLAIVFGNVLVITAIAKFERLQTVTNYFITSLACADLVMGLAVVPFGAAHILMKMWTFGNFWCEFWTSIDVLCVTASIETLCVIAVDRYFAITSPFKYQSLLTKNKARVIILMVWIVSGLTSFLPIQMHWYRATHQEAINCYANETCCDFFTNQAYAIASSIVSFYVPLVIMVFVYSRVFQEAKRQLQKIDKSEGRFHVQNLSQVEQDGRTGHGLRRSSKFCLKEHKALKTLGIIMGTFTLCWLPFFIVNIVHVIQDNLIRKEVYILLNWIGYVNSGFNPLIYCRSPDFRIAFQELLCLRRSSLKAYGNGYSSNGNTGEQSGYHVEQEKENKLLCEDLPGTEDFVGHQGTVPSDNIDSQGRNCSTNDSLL
5-hydroxytryptamine receptor 5A, sequence (P47898 whole entry): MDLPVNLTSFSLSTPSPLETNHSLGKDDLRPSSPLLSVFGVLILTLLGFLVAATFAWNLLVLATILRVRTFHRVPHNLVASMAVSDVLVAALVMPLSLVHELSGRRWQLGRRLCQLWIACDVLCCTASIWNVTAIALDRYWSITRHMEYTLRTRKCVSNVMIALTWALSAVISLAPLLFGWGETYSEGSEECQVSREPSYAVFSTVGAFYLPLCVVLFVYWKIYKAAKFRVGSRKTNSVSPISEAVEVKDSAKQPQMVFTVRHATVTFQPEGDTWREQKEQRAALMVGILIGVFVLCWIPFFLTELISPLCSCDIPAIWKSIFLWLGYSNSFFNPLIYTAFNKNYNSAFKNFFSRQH

For the compound `COc1cc(OC)c2c(c1)OC[C@@]1(C)NCC[C@@H]21` (racemic), the Ratio Ki (in data set [1]; in the data set filed under Homo sapiens [2]; in [3]; in the data set filed under Homo sapiens [4]; in the data set filed under Homo sapiens [5]; in the data set listed under Homo sapiens [7]) was greater than 20 in each case. Also, the Ratio Ki in the data set filed under Homo sapiens [8], in the data set filed under Homo sapiens [9], in the data set listed under Homo sapiens [11], in the data set filed under Homo sapiens [12], in the data set filed under Homo sapiens [14] and in the data set listed under Homo sapiens [15] was greater than 20 in each case. For the same compound, the Ratio Ki (in the data set listed under Homo sapiens [16]; in data set [17]; in the data set listed under Homo sapiens [18]; in the data set filed under Homo sapiens [19]; in the data set filed under Homo sapiens [20]; in the data set listed under Homo sapiens [21]) was greater than 20 throughout. The Ratio Ki in the data set listed under Homo sapiens [22], in the data set filed under Homo sapiens [23], in the data set filed under Homo sapiens [24], in the data set filed under Homo sapiens [25], in the data set filed under Homo sapiens [26] and in the data set filed under Homo sapiens [27] was greater than 20 throughout. Further, the Ratio Ki was greater than 200 in the data set listed under Homo sapiens [28]; greater than 20 in the data set listed under Homo sapiens [29]; greater than 20 in the data set listed under Homo sapiens [30]; greater than 20 in the data set filed under Homo sapiens [32]; greater than 20 in the data set listed under Homo sapiens [33]; greater than 5 in the data set listed under Homo sapiens [35]. For the same compound, the Ratio Ki in the data set listed under Homo sapiens [36] was greater than 20. For the same compound, the Activity with 661W [6] is greater than 80%; in the data set on 661W [10] it was “Dose-dependent effect”; with 661W [31] it was “Non-Toxic”. The result in the data set on 661W [13] was inactive. Also, the inhibition (commonly the percentage by which the read-out fell short of the control) in data set [34] is less than 50%. Besides, the inhibition result with 661W [37] was “Active”.
`CC[C@H]1c2cc(C)ccc2OC[C@@]1(C)N` (racemic): the inhibition (in data set [38]; in [39]; in the data set listed under Rattus norvegicus) was less than 50% in each case.
